Legend:
[1] = pKa value was determined by differential pulse polarography; format: physicochemical
A549 = assay: In vitro cytotoxicity against A-549 (human lung carcinoma) cell line.; format: functional, cell-based
In short: (§1)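 Growth-inhibition screen adapted from Bergeron et al. Cells were kept in exponential growth in EMEM with 5% FCS, 10^-2 M sodium bicarbonate, penicillin G and streptomycin (0.1 g/L each) and 2.0 mM L-glutamine. P-388 was grown as a suspension and seeded at 1 × 10^4 cells/well. A-549 and HT-29 were grown as monolayers and seeded at 2 × 10^4 cells/well.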

HT-29 = assay: In vitro cytotoxicity against HT-29 (human colon) cell line.; format: functional, cell-based; in short: as §1
P388 = assay: In vitro cytotoxicity against P-388 (mouse leukemia) cell line.; format: functional, cell-based; in short: as §1

Row | SMILES | pKa [1] | IC50 (A549) [µM] | IC50 (HT-29) [µM] | IC50 (P388) [µM]
1 | Cc1ccc2nc3sc(N4CCN(C)CC4)nc3c(O)c2c1 | 10 | 29.6 | 17 | 16.9
2 | CSc1nc2c(O)c3cc(F)ccc3nc2s1 | 5.7 | > 66.1 | > 66.1 | > 66.1
3 | Cc1ccc2nc3sc(S(C)(=O)=O)nc3c(O)c2c1 | 4 | > 60.4 | > 60.4 | > 60.4
4 | CSc1nc2c(O)c3cc(C)ccc3nc2s1 | 4.6 | > 66.9 | > 66.9 | > 66.9
5 | CCN(CC)CCCNc1c2ccccc2nc2sc(SC)nc12 | 7.5 | 6 | 6 | 6
6 | CS(=O)(=O)c1nc2c(O)c3cc(F)ccc3nc2s1 | 5.5 | 6 | 6 | 6
7 | CN1CCN(c2nc3c(O)c4ccccc4nc3s2)CC1 | 8.6 | 18.8 | 18.8 | 18.8
8 | CSc1nc2c(O)c3ccccc3nc2s1 | 5.9 | > 70.2 | > 70.2 | > 70.2
9 | CS(=O)(=O)c1nc2c(O)c3ccccc3nc2s1 | 5.2 | 32.4 | 32.4 | 32.4
10 | CCN(CC)CCNc1nc2c(O)c3ccccc3nc2s1 | 9.3 | 7.22 | 7.22 | 5.76
11 | CN1CCN(c2nc3c(O)c4cc(F)ccc4nc3s2)CC1 | 8 | > 56.4 | > 56.4 | > 56.4
12 | CSc1nc2c(N(C)CCCN(C)C)c3ccccc3nc2s1 | 6.5 | 12.1 | 12.1 | 12.1
13 | CCN(CC)CCCNc1c2cc(C)ccc2nc2sc(SC)nc12 | 7.9 | 5.4 | 5.4 | 5.4
14 | CCN(CC)CCNc1nc2c(O)c3cc(C)ccc3nc2s1 | 8.4 | 5.6 | 3.3 | 3.3
15 | CCN(CC)CCNc1nc2c(O)c3cc(F)ccc3nc2s1 | 8.3 | 2.9 | 5 | 1.65
16 | Oc1c2ccccc2nc2sc(Cl)nc12 | 5.9 | 11.6 | 11.6 | 5.3
17 | Oc1c2cc(F)ccc2nc2sc(Cl)nc12 | 4.9 | 7.4 | 7.4 | 7.4
18 | Cc1ccc2nc3sc(Cl)nc3c(O)c2c1 | 5 | 34.6 | 34.6 | 34.6

Source: ChEMBL document CHEMBL1129951, “Synthesis and antitumor evaluation of new thiazolo[5,4-b]quinoline derivatives” (J Med Chem, 1997)
